{
  "source": "paper PMC3288537",
  "about": "(ACS Chemical Biology, 2011)",
  "key": {"SHP1": {"target": "SHP1 (Homo sapiens, UniProt P29350)", "sequence (P29350 whole entry)": "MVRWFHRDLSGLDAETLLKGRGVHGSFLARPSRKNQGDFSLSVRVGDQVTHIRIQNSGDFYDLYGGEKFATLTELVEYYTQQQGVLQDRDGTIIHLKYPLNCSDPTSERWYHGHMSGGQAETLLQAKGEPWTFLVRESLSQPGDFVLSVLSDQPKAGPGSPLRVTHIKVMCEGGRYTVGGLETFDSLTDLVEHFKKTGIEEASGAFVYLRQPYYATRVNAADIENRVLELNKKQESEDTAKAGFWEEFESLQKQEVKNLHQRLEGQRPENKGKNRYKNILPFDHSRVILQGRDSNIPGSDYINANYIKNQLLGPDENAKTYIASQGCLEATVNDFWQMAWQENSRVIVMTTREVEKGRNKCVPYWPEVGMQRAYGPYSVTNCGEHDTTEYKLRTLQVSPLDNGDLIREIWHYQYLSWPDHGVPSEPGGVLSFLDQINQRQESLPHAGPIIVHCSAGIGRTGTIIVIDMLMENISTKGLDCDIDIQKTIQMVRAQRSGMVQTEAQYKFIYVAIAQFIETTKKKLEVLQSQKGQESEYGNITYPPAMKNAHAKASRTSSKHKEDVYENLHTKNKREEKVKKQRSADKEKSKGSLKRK", "assay": "Dose-response OMFP phosphatase assay, SHP1", "format": "biochemical", "settings": "read-out: IC50 SHP1; OMFP substrate", "method_in_brief": "(§1)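 Ten-point 2-fold dilution series of test compound prepared in DMSO. Fluorescence (ex 485/em 528 nm) read in kinetic mode over 10 min; progress-curve slopes taken as activity. IC50 by nonlinear regression (sigmoidal, variable slope).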"}, "Tissue concentration": {"assay": "Tissue concentration", "format": "in vivo, C57B6 mice", "settings": "mice"}, "[1]": {"assay": "Serum concentration in mice after i.p. injection", "format": "in vivo", "settings": "i.p. 3 mg/kg", "method_in_brief": "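Mice dosed i.p. at 3 mg/kg with test compound. Blood serum collected 5, 20, 60 and 120 min after injection for measurement of compound concentration.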"}, "VHR": {"target": "VHR (Homo sapiens, UniProt P51452)", "sequence (P51452 whole entry, species assumed)": "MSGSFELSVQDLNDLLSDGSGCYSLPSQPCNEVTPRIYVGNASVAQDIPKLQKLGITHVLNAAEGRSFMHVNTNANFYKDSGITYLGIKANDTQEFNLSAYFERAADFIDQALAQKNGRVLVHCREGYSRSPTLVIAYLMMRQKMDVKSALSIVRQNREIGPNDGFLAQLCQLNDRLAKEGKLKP", "assay": "Dose-response OMFP phosphatase assay, VHR", "format": "biochemical", "settings": "read-out: IC50 VHR; OMFP substrate"}, "HePTP [2]": {"target": "T1, HePTP (Homo sapiens, UniProt P35236)", "T1 sequence (P35236 1-360)": "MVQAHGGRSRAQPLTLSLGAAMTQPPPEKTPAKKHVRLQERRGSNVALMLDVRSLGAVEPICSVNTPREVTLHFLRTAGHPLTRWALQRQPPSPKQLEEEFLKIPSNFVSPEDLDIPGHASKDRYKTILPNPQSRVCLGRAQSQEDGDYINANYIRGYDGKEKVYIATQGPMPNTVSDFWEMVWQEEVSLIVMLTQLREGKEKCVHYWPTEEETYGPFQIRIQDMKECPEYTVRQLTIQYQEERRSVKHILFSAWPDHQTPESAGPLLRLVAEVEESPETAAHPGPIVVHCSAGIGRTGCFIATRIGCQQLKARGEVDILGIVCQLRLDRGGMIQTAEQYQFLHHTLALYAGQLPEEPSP", "assay": "Dose-response OMFP phosphatase assay, HePTP", "format": "biochemical"}, "PTP-SL": {"target": "T2, PTP-SL (Homo sapiens, UniProt Q15256)", "T2 sequence (Q15256 22-657)": "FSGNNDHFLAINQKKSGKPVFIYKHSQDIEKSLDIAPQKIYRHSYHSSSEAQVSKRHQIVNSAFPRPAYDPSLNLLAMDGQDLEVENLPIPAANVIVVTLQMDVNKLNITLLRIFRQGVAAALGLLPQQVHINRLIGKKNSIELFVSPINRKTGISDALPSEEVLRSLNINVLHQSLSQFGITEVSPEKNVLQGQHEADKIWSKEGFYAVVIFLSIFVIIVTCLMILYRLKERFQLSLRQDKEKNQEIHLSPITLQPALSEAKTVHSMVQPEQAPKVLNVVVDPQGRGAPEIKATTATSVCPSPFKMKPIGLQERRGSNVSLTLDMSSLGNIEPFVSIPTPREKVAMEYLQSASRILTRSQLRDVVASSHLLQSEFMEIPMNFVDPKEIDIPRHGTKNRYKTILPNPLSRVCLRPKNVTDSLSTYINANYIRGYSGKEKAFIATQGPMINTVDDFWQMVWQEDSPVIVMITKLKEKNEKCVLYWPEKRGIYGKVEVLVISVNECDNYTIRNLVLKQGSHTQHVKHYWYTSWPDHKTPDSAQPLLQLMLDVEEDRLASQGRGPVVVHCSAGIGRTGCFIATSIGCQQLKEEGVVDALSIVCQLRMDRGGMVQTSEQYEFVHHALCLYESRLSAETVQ", "assay": "Dose-response OMFP phosphatase assay, PTP-SL", "format": "biochemical", "settings": "read-out: IC50 PTP-SL; OMFP substrate"}, "LAR": {"target": "LAR (Homo sapiens, UniProt P10586)", "sequence (P10586 30-1907, species assumed)": "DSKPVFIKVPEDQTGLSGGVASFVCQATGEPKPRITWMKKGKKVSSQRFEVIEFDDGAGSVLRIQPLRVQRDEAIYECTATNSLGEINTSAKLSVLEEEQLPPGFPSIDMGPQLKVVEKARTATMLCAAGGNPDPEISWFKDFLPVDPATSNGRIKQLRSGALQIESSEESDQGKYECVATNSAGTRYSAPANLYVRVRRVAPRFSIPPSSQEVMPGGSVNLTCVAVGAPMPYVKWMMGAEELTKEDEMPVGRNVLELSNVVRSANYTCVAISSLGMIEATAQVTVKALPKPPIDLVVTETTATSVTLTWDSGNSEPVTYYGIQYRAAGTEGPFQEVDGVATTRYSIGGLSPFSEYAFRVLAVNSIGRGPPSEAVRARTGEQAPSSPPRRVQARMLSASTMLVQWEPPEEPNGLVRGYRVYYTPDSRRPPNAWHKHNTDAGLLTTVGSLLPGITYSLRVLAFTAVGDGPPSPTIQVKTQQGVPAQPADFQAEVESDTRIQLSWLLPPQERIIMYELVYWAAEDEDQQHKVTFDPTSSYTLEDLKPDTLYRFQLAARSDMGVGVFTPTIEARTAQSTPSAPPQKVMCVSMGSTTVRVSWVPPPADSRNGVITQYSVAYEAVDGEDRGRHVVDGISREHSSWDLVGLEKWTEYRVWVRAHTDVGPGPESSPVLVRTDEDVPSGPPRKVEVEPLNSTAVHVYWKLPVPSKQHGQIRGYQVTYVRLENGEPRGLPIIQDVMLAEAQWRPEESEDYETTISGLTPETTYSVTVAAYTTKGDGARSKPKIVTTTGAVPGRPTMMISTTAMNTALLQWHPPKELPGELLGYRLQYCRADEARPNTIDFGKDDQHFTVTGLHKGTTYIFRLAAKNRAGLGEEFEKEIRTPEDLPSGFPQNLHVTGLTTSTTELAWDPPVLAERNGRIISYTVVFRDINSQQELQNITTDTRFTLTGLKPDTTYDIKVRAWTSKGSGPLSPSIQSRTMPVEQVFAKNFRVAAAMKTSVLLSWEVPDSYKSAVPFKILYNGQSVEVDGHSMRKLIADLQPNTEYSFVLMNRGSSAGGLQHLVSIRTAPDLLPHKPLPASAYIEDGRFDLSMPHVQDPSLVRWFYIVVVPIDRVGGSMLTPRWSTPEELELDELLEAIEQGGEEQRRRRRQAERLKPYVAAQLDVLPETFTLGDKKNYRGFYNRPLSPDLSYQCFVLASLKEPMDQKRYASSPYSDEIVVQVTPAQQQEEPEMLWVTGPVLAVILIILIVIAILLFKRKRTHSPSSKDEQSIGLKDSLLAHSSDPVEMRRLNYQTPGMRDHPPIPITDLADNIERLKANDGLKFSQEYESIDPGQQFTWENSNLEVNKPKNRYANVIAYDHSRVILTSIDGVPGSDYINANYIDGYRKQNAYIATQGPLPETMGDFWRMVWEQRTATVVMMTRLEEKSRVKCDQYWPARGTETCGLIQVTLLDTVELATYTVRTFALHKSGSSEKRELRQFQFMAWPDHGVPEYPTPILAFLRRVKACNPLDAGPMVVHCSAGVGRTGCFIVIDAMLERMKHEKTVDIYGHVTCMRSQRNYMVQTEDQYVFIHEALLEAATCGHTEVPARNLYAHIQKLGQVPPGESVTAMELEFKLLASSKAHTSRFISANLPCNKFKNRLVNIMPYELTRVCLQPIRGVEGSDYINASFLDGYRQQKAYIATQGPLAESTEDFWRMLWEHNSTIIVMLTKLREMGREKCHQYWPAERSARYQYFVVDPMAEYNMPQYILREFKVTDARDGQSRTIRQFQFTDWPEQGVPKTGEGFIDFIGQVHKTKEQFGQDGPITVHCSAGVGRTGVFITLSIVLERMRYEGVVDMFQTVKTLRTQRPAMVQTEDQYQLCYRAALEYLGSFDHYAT", "assay": "Dose-response OMFP phosphatase assay, LAR", "format": "biochemical", "settings": "read-out: IC50 LAR; OMFP substrate", "method_in_brief": "as §1"}, "HePTP [3]": {"target": "T1, HePTP", "assay": "Michaelis-Menten kinetic studies with OMFP", "format": "biochemical", "settings": "various inhibitor and substrate concentrations", "method_in_brief": "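Started by adding OMFP at 0–400 μM. Initial rates read by fluorescence (ex 485/em 528 nm), corrected with no-enzyme controls. Eadie-Hofstee plots drawn; competing models compared by AICc.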"}, "TCPTP": {"target": "T3, TCPTP (Homo sapiens, UniProt P17706)", "T3 sequence (P17706 1-415)": "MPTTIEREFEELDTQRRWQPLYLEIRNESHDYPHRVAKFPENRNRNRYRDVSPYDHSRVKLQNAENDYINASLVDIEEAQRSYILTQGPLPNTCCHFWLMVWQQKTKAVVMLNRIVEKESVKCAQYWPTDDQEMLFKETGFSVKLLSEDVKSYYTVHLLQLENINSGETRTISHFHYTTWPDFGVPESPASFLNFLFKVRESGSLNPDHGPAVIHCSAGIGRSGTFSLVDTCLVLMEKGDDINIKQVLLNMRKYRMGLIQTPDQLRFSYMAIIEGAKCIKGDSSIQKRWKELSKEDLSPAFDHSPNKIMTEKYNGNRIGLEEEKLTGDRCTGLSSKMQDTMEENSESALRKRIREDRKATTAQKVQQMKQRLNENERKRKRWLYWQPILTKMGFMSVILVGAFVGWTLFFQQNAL", "assay": "Dose-response OMFP phosphatase assay, TCPTP", "format": "biochemical", "settings": "read-out: IC50 TCPTP; OMFP substrate", "method_in_brief": "as §1"}},
  "note": "“And” between values parts separate entries of the source, which are not always exact repeats. Equal values may be shown once.",
  "data": [
    {"smiles": "O=C(O)c1ccccc1-c1ccc(/C=c2\\sc3nc4cc(Br)cnc4n3c2=O)o1", "note": "[Compound 1]", "values": [
      {"measurement": "IC50", "setting": "SHP1", "value": 2.5, "unit": "µM"},
      {"measurement": "blood-brain-barrier crossing", "setting": "Tissue concentration; i.p.", "value": "does not appear to cross the BBB"},
      {"measurement": "concentration in the spleen tissue", "setting": "Tissue concentration; i.p.", "value": "< 500", "unit": "nM"},
      {"measurement": "compound in cerebellum", "setting": "Tissue concentration; i.p. 3 or 5 mg/kg, 3 h", "value": "could not be detected"},
      {"measurement": "compound in brain tissue", "setting": "Tissue concentration; i.p. 3 or 5 mg/kg, 3 h, detection limit ~1 nM", "value": "could not be detected"},
      {"measurement": "concentration in splenocytes", "setting": "Tissue concentration; i.p., 6 h after injection", "value": "265 ± 119", "unit": "nM"},
      {"measurement": "serum concentration (peak)", "setting": "[1]; 20 min, 3 mg/kg", "value": "1240 ± 170 nM and 1240 nM"},
      {"measurement": "serum concentration", "setting": "[1]; 2 h", "value": "18 ± 10", "unit": "nM"},
      {"measurement": "IC50", "setting": "VHR", "value": 1.9, "unit": "µM"},
      {"measurement": "time-dependent inhibition of HePTP (progress curves)", "setting": "HePTP [2]; progress curves linear over 98 min at different concentrations", "value": "no time-dependent inhibition"},
      {"measurement": "IC50", "setting": "HePTP [2]; read-out: IC50 HePTP, OMFP substrate", "value": 0.21, "unit": "µM"},
      {"measurement": "IC50", "setting": "PTP-SL", "value": 1.1, "unit": "µM"},
      {"measurement": "IC50", "setting": "LAR", "value": 73, "unit": "µM"},
      {"measurement": "inhibition pattern", "setting": "HePTP [3]", "value": "mixed inhibition pattern"},
      {"measurement": "IC50", "setting": "TCPTP", "value": 1, "unit": "µM"}
    ]}
  ]
}
